Here are results for nine molecules from ChEMBL document CHEMBL1140653, “Cytostatic activity of novel 4'-aminochalcone-based imides” (Bioorg Med Chem Lett, 2007).

For orientation: pIC50 means the IC50 on a negative log10 scale, so that one unit is a factor of ten. Low readings indicate a large IC50, high ones a small IC50.

One data set relates to CCRF-CEM. The experiment in a line: Cytotoxicity against human CEM cells. The format is functional, cell-based.
Data set [1] can be described thus: Cytotoxicity against human Molt4/C8 cells. The class given is functional, cell-based. Particulars: MOLT-4.
Another data set deals with L1210. In words: Cytotoxicity against mouse L1210 cells. The class given is functional, cell-based.
Data set [2] has as its system Mus musculus. The experiment in a line: Neurotoxicity in mouse at 300 mg/kg, ip after 4 hrs by rotating rod method. The class given is toxicity, organism-based. Also noted: dose 300 mg/kg, route intraperitoneal. To be noted: in vivo. In short, it runs like this: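 Intraperitoneal dosing in mice at 30, 100 and 300 mg/kg. Neurological deficit was scored by the rotating rod procedure at 0.5 and 4 h, with observation for other pathological signs. Results were recorded as animals showing neurotoxicity over total animals at each dose.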

In data set [3] the test system is Mus musculus. In words: Mortality in mouse at 300 mg/kg, ip after 4 hrs. Set-up: dose 300 mg/kg, route intraperitoneal. To be noted: in vivo. The class given is ADME, organism-based. In short, it runs like this: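 Mice dosed intraperitoneally at 30, 100 and 300 mg/kg; animals observed for death at 0.5 and 4 h after injection as part of a short-term toxicity screen.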

Molecules are shown by their SMILES. pIC50: −log10 of the molar value. Where only a bound is given, the exact number is not on record here.

For `COc1ccc(/C=C/C(=O)c2ccc(N3C(=O)C=CC3=O)cc2)cc1OC`, the negative logarithm of the IC50 (pIC50) with CCRF-CEM was 3.66; in data set [1], 3.69; in the data set with L1210 it was 3.80.
As to `O=C(O)c1ccc(/C=C/C(=O)c2ccc(N3C(=O)C=CC3=O)cc2)cc1`, the pIC50 was 3.88 in the data set on CCRF-CEM, 3.75 in data set [1] and 3.87 in the data set with L1210. The Activity entry in the data set with Mus musculus [2] and in the data set with Mus musculus [3] was “Toxic” in each case.
Regarding `O=C(/C=C/c1ccc2c(c1)OCO2)c1ccc(N2C(=O)C=CC2=O)cc1`, the negative-log IC50 (pIC50) with CCRF-CEM was 3.59; in data set [1] it was 3.67; in the data set on L1210, 3.80.
In the same order, the values of `O=C(/C=C/c1ccc(Cl)c(Cl)c1)c1ccc(N2C(=O)C=CC2=O)cc1` are 5.11, 5.06 and 5.19.
In the same order, the values of `Cc1ccc(/C=C/C(=O)c2ccc(N3C(=O)C=CC3=O)cc2)cc1` are 5.39, 5.62 and 5.82.
With `COc1ccc(/C=C/C(=O)c2ccc(N3C(=O)C=CC3=O)cc2)cc1`, the negative-log IC50 (pIC50) is 5.08 in the data set with CCRF-CEM, 5.10 in data set [1] and 5.01 with L1210. In the data set with Mus musculus [2], the Activity result is listed as “Non-toxic”.
As for `O=C(/C=C/c1ccc([N+](=O)[O-])cc1)c1ccc(N2C(=O)C=CC2=O)cc1`, the negative logarithm of the IC50 (pIC50) (in the data set with CCRF-CEM; in data set [1]; with L1210) was below 3.30 throughout.
Take `O=C(/C=C/c1ccc(Cl)cc1)c1ccc(N2C(=O)C=CC2=O)cc1`: the pIC50 in the data set on CCRF-CEM was 5.12; in data set [1], 5.12; in the data set with L1210, 5.14.
With `O=C(/C=C/c1ccccc1)c1ccc(N2C(=O)C=CC2=O)cc1`, the negative logarithm of the IC50 (pIC50) in the data set with CCRF-CEM was 5.01; in data set [1], 5.02; in the data set on L1210, 5.07.
